Source: PMC2944037 (Environmental toxicology and chemistry / SETAC, 2010)
“Also recorded” adds a separate entry of the source. Like-named read-outs stand apart in the source and are kept apart here. Values belong to the compound of their own block, whether it stands above or below them.

Assays:
human MCF-7 cells = details: proliferation of human MCF-7 cells; cited from earlier work
endogenous hERα and hERβ = assay: T47D-KBluc transactivation assay; assay type: cell-based, human
Outline: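 Stably transfected T47D reporter line (endogenous ERα/ERβ, 3×-ERE-TATA-Luc) was plated at 10,000 cells/well and dosed after overnight culture for 24 h. […] After PBS rinse and lysis, luciferase RLU was read with D-luciferin and converted to log fold induction. One-way ANOVA was applied. There were two independent experiments, four wells per treatment.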

aERα [1] = details: read-out: Dissociation constant (Kd) of aERα for E2; recombinant aERα; cited from earlier work
aERα [2] = assay: CV1 transactivation assay with exogenous aERα; assay type: cell-based, American alligator (Alligator mississippiensis)
[3] = target: alligator estrogen receptor alpha (aERα) (Alligator mississippiensis, UniProt Q765N7); assay: Cell-free competitive binding assay with baculovirus-expressed recombinant aERα; set-up: species or system American alligator (Alligator mississippiensis); details: for RBA, Alligator: IC50 of 17β-estradiol / IC50 of compound × 100; for Binder class, Alligator: aERα, displacement of [3H]E2 at highest soluble concentration; for E2 displaced from aERα: maximum displacement of radiolabeled E2; for Binding classification for aERα: non-binder <50% E2 displaced, equivocal binder 50% or greater but <80%
[4] = target: T1, human estrogen receptor alpha (hERα) (Homo sapiens, UniProt P03372); assay: Cell-free competitive binding assay with baculovirus-expressed recombinant hERα; details: for RBA, Human: IC50 of 17β-estradiol / IC50 of compound × 100; for Binder class, Human: hERα, displacement of [3H]E2 at highest soluble concentration; for E2 displaced from hERα: maximum displacement of radiolabeled E2; for Binding classification for hERα: non-binder <50% E2 displaced, equivocal binder 50% or greater but <80%
T1 sequence (P03372 1-595): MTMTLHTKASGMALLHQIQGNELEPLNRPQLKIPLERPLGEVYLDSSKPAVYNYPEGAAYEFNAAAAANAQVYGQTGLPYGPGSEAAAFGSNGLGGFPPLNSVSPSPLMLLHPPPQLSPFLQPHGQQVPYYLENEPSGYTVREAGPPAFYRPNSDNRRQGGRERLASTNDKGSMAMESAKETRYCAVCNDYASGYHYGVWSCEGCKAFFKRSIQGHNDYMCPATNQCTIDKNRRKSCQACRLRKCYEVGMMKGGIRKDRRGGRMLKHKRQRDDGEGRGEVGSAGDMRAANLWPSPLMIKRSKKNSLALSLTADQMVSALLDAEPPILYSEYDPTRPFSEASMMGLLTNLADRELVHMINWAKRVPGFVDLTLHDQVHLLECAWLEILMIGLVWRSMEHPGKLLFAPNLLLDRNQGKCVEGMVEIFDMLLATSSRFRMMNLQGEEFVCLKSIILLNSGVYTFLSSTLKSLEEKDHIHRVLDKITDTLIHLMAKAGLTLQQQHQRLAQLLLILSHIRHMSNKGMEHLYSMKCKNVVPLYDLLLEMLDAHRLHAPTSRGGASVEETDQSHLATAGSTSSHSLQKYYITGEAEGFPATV

alligator embryos = details: cited from earlier work
[5] = test system: human estrogen receptor (hER); details: cited from earlier work
[6] = test system: alligator estrogen receptor (aER) derived from adult female alligator oviductal tissue; details: cited from earlier work
hER = details: read-out: EC50, hER agonist; cited from earlier work
T47D-KBluc cells = assay: Cytotoxicity observed in the T47D-KBluc assay; assay type: cell-based, human; details: 30 μM
CV1 cells = assay: Cell distress observed in the CV1 transactivation assay; assay type: cell-based, monkey; details: 30 μM
hERα = hERα (Homo sapiens, UniProt P03372); assay: CV1 transactivation assay with exogenous hERα; assay type: cell-based

SMILES: Cl[C@H]1[C@H](Cl)[C@@H](Cl)[C@@H](Cl)[C@H](Cl)[C@H]1Cl [lindane]
Activity in the E-screen assay (human MCF-7 cells): inactive

RBA, Alligator [3]: 100
SMILES: C[C@]12CC[C@@H]3c4ccc(O)cc4CC[C@H]3[C@@H]1CC[C@@H]2O [17β-Estradiol, reference compound]
Transcriptional activation of estrogen-dependent reporter (endogenous hERα and hERβ; T47D-KBluc cells): dose dependent transactivation
Kd (aERα [1]): 0.44 ± 0.039 nM
Transcription of estrogen responsive gene with aERα (aERα [2]; CV1 cells): induced transcription

SMILES: ClC1=C(Cl)[C@]2(Cl)[C@H]3[C@H]([C@H](Cl)C(Cl)[C@@H]3Cl)[C@@]1(Cl)C2(Cl)Cl (stereo partly drawn) [cis-Nonachlor]
RBA, Human [4]: 0.003
Binder class, Human [4]: EB (Equivocal binder: displaced greater than 50%, but less than 80% at the highest soluble concentration.)
RBA, Alligator [3]: 0.006
Binder class, Alligator [3]: EB (Equivocal binder: displaced greater than 50%, but less than 80% at the highest soluble concentration.)

SMILES: ClC(Cl)=C(c1ccc(Cl)cc1)c1ccc(Cl)cc1 [p,p′-DDE, 1-Chloro-4-[2,2-dichloro-1-(4-chlorophenyl)ethenyl]benzene]
Sex ratio (alligator embryos; 100 ppb in ovo, 32°C (mixed sex ratio)): slight female sex bias
Male to female sex reversal (alligator embryos; 100 ppb in ovo, 33.5°C): no male to female sex reversal
Binder class, Human [4]: NB (Non-binder: displaced less than 50% 17b-estradiol at the highest soluble concentration.)
E2 displaced from hERα [4]: ~0%
Binding classification for hERα [4]: non-binders
Binder class, Alligator [3]: NB (Non-binder: displaced less than 50% 17b-estradiol at the highest soluble concentration.)
E2 displaced from aERα [3]: ~28%
Binding classification for aERα [3]: non-binders

SMILES: CCNc1nc(Cl)nc(NC(C)C)n1 [Atrazine]
Binding to hER [5]: do not bind
Sex reversal (alligator embryos; 33°C, stage 21, single topical egg exposure to 0.14, 1.40, or 14.0 ppm): no sex reversal at any concentration
Gonadal aromatase activity (alligator embryos; in ovo exposure): did alter gonadal aromatase activity
Plasma E2 concentrations (alligator embryos; in ovo exposure): not plasma E2 concentrations
Binding to oviduct-derived aER [6]: able to bind
Activity in the E-screen assay (human MCF-7 cells): inactive
Binding to hERα ([4]; at concentrations up to 100 μM): not able to bind
Binding classification for hERα [4]: not able to bind; also recorded: non-binders
Binding to aERα ([3]; at concentrations up to 100 μM): not able to bind
Binding classification for aERα [3]: not able to bind; also recorded: non-binders

SMILES: ClC1=C(Cl)[C@]2(Cl)[C@H]3[C@H]([C@H](Cl)C(Cl)[C@@H]3Cl)[C@@]1(Cl)C2(Cl)Cl (stereo partly drawn) [trans-Nonachlor]
Binder class, Human [4]: NB (Non-binder: displaced less than 50% 17b-estradiol at the highest soluble concentration.)
E2 displaced from hERα [4]: 48%
Binding classification for hERα [4]: non-binder
RBA, Alligator [3]: 0.005
Binder class, Alligator [3]: EB (Equivocal binder: displaced greater than 50%, but less than 80% at the highest soluble concentration.)
E2 displaced from aERα [3]: 68%
Binding classification for aERα [3]: equivocal binder

SMILES: C[C@]12CC[C@@H]3c4ccc(O)cc4C[C@@H](CCCCCCCCC[S+]([O-])CCCC(F)(F)C(F)(F)F)[C@H]3[C@@H]1CC[C@@H]2O (stereo partly drawn) [ICI, ICI 182,780, reference compound]
Effect of ICI on E2-elicited transactivation (endogenous hERα and hERβ; 1 μM ICI + 30 pM E2, data not shown): reversed
Effect of ICI on E2-elicited transcriptional activation (aERα [2]; 1 μM ICI + 10 nM E2, data not shown): ablated

SMILES: OC(c1ccc(Cl)cc1)(c1ccccc1Cl)C(Cl)(Cl)Cl (racemic) [racemic (±) o,p′-dicofol, o,p′-dicofol]
EC50 (hER): 4200 nM

SMILES: Clc1ccc(C(c2ccccc2Cl)C(Cl)(Cl)Cl)cc1 (stereo not drawn) [o,p′-DDT, 1-Chloro-2-[2,2,2-trichloro-1-(4-chlorophenyl)ethyl]benzene]
IC50 [3]: 977 nM
RBA, Alligator [3]: 0.08

SMILES: Clc1ccc(C(c2ccc(Cl)cc2)C(Cl)Cl)cc1 [p,p′-DDD, 1-Chloro-4-[2,2-dichloro-1-(4-chlorophenyl)ethyl]benzene]
Binder class, Human [4]: NB (Non-binder: displaced less than 50% 17b-estradiol at the highest soluble concentration.)
Binding classification for hERα [4]: non-binders
Binder class, Alligator [3]: NB (Non-binder: displaced less than 50% 17b-estradiol at the highest soluble concentration.)
Binding classification for aERα [3]: non-binders

SMILES: ClC(Cl)=C(c1ccc(Cl)cc1)c1ccccc1Cl [o,p′-DDE, 1-Chloro-2-[2,2-dichloro-1-(4-chlorophenyl)ethenyl]benzene]
IC50 [4]: 219000 nM
RBA, Human [4]: 0.003
Binder class, Human [4]: EB (Equivocal binder: displaced greater than 50%, but less than 80% at the highest soluble concentration.)
Binding classification for hERα [4]: equivocal binders
IC50 [3]: 85100 nM
Binder class, Alligator [3]: EB (Equivocal binder: displaced greater than 50%, but less than 80% at the highest soluble concentration.)
Binding classification for aERα [3]: equivocal binders

SMILES: ClC1=C(Cl)C2(Cl)C3C(Cl)C(Cl)CC3C1(Cl)C2(Cl)Cl (stereo not drawn) [chlordane]
Binding to oviduct-derived aER [6]: able to bind
Activity in the E-screen assay (human MCF-7 cells): inactive

SMILES: ClC1=C(Cl)C2(Cl)C3C(Cl)C=CC3C1(Cl)C2(Cl)Cl (stereo not drawn) [heptachlor]
Binding to oviduct-derived aER [6]: able to bind
Activity in the E-screen assay (human MCF-7 cells): inactive

SMILES: CCc1cccc(CC)c1N(COC)C(=O)CCl [alachlor]
Binding to hER [5]: do not bind
Binding to oviduct-derived aER [6]: able to bind
Activity in the E-screen assay (human MCF-7 cells): inactive

SMILES: OC(c1ccc(Cl)cc1)(c1ccccc1Cl)C(Cl)(Cl)Cl (single isomer, unassigned; (-)) [(−) o,p′-dicofol, o,p′-dicofol]
EC50 (hER): 510 nM

RBA, Human [4]: 0.05
IC50 [3]: 1070 nM
RBA, Alligator [3]: 0.07
SMILES: CC(C)(c1ccc(O)cc1)c1ccc(O)cc1 [Bisphenol A, reference compound]

SMILES: CCNc1nc(Cl)nc(NC(C)(C)C#N)n1 [Cyanazine, cyanazine]
Activity in the E-screen assay (human MCF-7 cells): inactive
Binder class, Alligator [3]: NB (Non-binder: displaced less than 50% 17b-estradiol at the highest soluble concentration.)

SMILES: OC(c1ccc(Cl)cc1)(c1ccc(Cl)cc1)C(Cl)(Cl)Cl [p,p′-Dicofol, p,p′-dicofol]
Concentration eliciting maximal transactivation (endogenous hERα and hERβ; T47D-KBluc assay): 10 µM
Transcriptional activation of estrogen-dependent reporter (endogenous hERα and hERβ; T47D-KBluc cells): dose-dependent increase
EC50 (endogenous hERα and hERβ; read-out: EC50, transcriptional activation through hER, T47D-KBluc cells): 1500 nM
Cytotoxicity (cell detachment, cytopathology) (T47D-KBluc cells): toxic to the cells
RBA, Human [4]: 0.001
Binder class, Human [4]: EB (Equivocal binder: displaced greater than 50%, but less than 80% at the highest soluble concentration.)
E2 displaced from hERα [4]: 58%
Binding classification for hERα [4]: equivocal binder
EC50 (hER): 1600 nM
Concentration eliciting maximal transactivation (aERα [2]; CV1 assay, aERα): 10 µM
Transcription of estrogen responsive gene with aERα (aERα [2]; CV1 cells): induced transcription
EC50 (aERα [2]; read-out: EC50, transcriptional activation through aERα, CV1 cells, 3x-ERE-TATA-Luc): 2800 nM
RBA, Alligator [3]: 0.02
E2 displaced from aERα [3]: 83%
IC50 ([3]; read-out: IC50 for aERα): 4000 nM
Cell distress (increase in detached cells) (CV1 cells): cell distress
Concentration eliciting maximal transactivation (hERα; CV1 assay, hERα): 10 µM
Transcription of estrogen responsive gene with hERα (hERα; CV1 cells): induced transcription
